One compound from PubChem BioAssay AID652203 (Vanderbilt Specialized Chemistry Center, 2013) can be followed below.

The target in this assay is Metabotropic glutamate receptor 7 (Rattus norvegicus) (UniProt P35400). In words: L-AP4 potency shift at rat mGlu7 – cell-based, TRex293, Galpha15, Fluo4 calcium, selectivity assay for mGlu5 silent allosteric modulator project (AID 652203). As to conditions: rmGlu7+Galpha15 TRex293, L-AP4 calcium Fluo4 fold shift; at 10 µM. The essentials:
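Assay system: TRex293 cells expressing rat mGlu7 plus Galpha15; Technique: Fluo4 calcium fluorescence; Medium: pH 7.4 buffer with probenecid; Timing: compound at 20 s, agonist 60 s later; Doses: single test-compound dose of 10 µM, 1% DMSO final; Evaluation: shift in L-AP4 response caused by compound; Reagent: L-AP4, 3.9 µM–1 mM, 9 concentrations.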

Molecules are shown by their SMILES. Calls of active or inactive are those of the source. How the calls were made is not given here.

Sequence of Metabotropic glutamate receptor 7 (Rattus norvegicus) (P35400 whole entry, looked up): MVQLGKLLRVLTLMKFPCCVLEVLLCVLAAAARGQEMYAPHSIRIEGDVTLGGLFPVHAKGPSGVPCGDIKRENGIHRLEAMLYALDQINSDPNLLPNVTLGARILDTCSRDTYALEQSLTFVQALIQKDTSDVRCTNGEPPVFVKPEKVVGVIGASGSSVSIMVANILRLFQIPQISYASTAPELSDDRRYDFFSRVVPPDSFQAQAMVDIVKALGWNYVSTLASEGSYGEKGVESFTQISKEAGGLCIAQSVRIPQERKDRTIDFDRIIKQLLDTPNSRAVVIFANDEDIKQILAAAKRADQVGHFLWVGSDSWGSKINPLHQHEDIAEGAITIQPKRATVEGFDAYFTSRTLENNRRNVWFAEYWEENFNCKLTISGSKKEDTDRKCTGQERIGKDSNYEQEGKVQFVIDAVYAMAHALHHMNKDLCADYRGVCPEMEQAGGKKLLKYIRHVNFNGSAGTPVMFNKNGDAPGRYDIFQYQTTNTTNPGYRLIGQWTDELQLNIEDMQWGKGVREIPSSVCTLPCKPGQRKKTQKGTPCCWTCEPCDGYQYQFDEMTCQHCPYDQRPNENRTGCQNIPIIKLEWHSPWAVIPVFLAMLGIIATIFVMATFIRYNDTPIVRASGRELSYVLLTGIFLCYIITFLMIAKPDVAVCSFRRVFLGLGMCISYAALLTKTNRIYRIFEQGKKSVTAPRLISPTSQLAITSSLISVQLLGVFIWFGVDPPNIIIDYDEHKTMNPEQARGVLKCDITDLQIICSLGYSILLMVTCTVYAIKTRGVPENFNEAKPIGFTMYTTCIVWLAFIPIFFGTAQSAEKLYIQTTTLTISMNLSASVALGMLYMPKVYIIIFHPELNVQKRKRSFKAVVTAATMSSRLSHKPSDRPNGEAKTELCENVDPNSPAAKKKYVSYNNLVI

`O=C(c1ccc(C#Cc2cccc(F)c2)cn1)N1CC2CC2C1` (stereo unspecified): the fold shift of L-AP4 EC50 is 0.696 (inactive).
